According to ChEMBL document CHEMBL1126587, “Novel 6-alkoxypurine 2',3'-dideoxynucleosides as inhibitors of the cytopathic effect of the human immunodeficiency virus” (J Med Chem, 1993):
“And” between values parts separate entries of the source, which are not always exact repeats. Identical values can stand only once.

Experiments:
[1] = Percentage of D98 cell growth at 100 uM nucleosides after 4 days.; assay type: functional, Homo sapiens
Method in brief: (§1)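 Human sternal marrow D-98 cells or mouse connective tissue L cells exposed to 100 μM nucleoside for 4 days. Growth expressed as % of untreated control, which underwent at least three doublings.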

MT4 [2] = assay: Percentage of MT-4 cell growth was calculated at 100 uM nucleosides after 5 days.; assay type: functional, Homo sapiens
Method in brief: (§2)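 MT4 cells exposed to 100 μM nucleoside for 5 days, growth given as % of untreated control, which underwent at least three doublings.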

MT4 [3] = assay: Effect of Coformycin on the Anti-HIV activity in MT-4 cells; assay type: functional, cell-based; conditions: Homo sapiens
Method in brief: (§3)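 Anti-HIV-1 assay in MT4 cells infected with 100-fold TCID50 HTLV-IIIB over 5 days, run with EHNA or coformycin at 0.1 or 1.0 μM to block deaminase; control wells received PBS in their place. IC50 determined; triplicates, at least five runs.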

MT4 [4] = assay: Effect of Erythro-9-(2-Hydroxy-3-nonyl) adenine (EHNA) on the Anti-HIV activity in MT-4 cells; assay type: functional, cell-based, Homo sapiens; method in brief: as §3
MT4 [5] = assay: Anti-Human immunodeficiency virus activity against MT-4 cells; assay type: functional, cell-based
Method in brief: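 MT4 cells infected with HTLV-IIIB at 100-fold TCID50 (100-fold the virus stock concentration giving 50% growth inhibition), compound present for 5 days. IC50 from cell growth protection. Each compound run in triplicate at least five times.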

MT4 [6] = assay: Effect of Phosphate buffered saline on the Anti-HIV activity in MT-4 cells; assay type: functional, cell-based; conditions: Homo sapiens; method in brief: as §3
L cells [7] = assay: Percentage of L cell growth at 100 uM nucleosides after 4 days.; assay type: functional, Mus musculus, L929; method in brief: as §1
[8] = (§4) Percentage of control cell growth was calculated at 100 uM nucleosides after 4 days; assay type: functional, Homo sapiens; method in brief: as §1
L cells [9] = assay: as §4; assay type: functional, Mus musculus, L929; method in brief: as §1
MT4 [10] = assay: Percentage of control cell growth was calculated at 100 uM nucleosides after 5 days; assay type: functional, Homo sapiens; method in brief: as §2
MT4 [11] = assay: Effect of Coformycin on the Anti-HIV activity in MT-4 cells at 0.10 uM; assay type: functional, cell-based; conditions: Homo sapiens; method in brief: as §3
MT4 [12] = assay: Effect of Coformycin on the Anti-HIV activity in MT-4 cells at 1.0 uM; assay type: functional, cell-based; conditions: Homo sapiens; method in brief: as §3
MT4 [13] = assay: Effect of Erythro-9-(2-Hydroxy-3-nonyl) adenine (EHNA) on the Anti-HIV activity in MT-4 cells at 0.10 uM; assay type: functional, cell-based; conditions: Homo sapiens; method in brief: as §3
MT4 [14] = assay: Effect of Erythro-9-(2-Hydroxy-3-nonyl) adenine (EHNA) on the Anti-HIV activity in MT-4 cells at 1.0 uM; assay type: functional, cell-based; conditions: Homo sapiens; method in brief: as §3

CCCCOc1ncnc2c1ncn2C1CCC(CO)O1 (stereo not given)
Control [1]: 85%
Control (MT4 [2]): 100%
IC50 (MT4 [3]): > 200 µM
IC50 (MT4 [4]; mt4): 26 µM and 70 µM
IC50 (MT4 [5]): 70 µM
IC50 (MT4 [6]): 38 µM
Control (L cells [7]): 68%

CCCC(C)Oc1ncnc2c1ncn2C1CCC(CO)O1 (stereo not given)
Control [1]: 81%
Control (MT4 [2]): 100%
IC50 (MT4 [5]): 80 µM
Control (L cells [7]): 67%

CCCCCCCCCOc1ncnc2c1ncn2C1CCC(CO)O1 (stereo not given)
Control [8]: 27%
Control (L cells [9]): 23%
IC50 (MT4 [5]): > 5 µM

C/C=C/COc1ncnc2c1ncn2C1CCC(CO)O1 (stereo not given)
Control [1]: 35%
Control (MT4 [2]): 100%
IC50 (MT4 [3]): > 200 µM
IC50 (MT4 [4]; Homo sapiens, MT4): 50 µM
IC50 (MT4 [4]; mt4): 80 µM
IC50 (MT4 [5]): 59 µM
IC50 (MT4 [6]): 70 µM
Control (L cells [7]): 58%

CCCCCCCOc1ncnc2c1ncn2C1CCC(CO)O1 (stereo not given)
Control [8]: 47%
Control (L cells [9]): 34%
IC50 (MT4 [5]): 25 µM

CC(C)Oc1ncnc2c1ncn2C1CCC(CO)O1 (stereo not given)
Control [1]: 74%
Control (MT4 [2]): 100%
IC50 (MT4 [5]): 100 µM
Control (L cells [7]): 72%

CCOc1ncnc2c1ncn2C1CCC(CO)O1 (stereo not given)
Control [1]: 82%
Control (MT4 [2]): 100%
IC50 (MT4 [5]): > 100 µM
Control (L cells [7]): 90%

CCCCCCOc1ncnc2c1ncn2C1CCC(CO)O1 (stereo not given)
Control [1]: 54%
Control (MT4 [2]): 100%
IC50 (MT4 [3]): > 200 µM
IC50 (MT4 [4]): 25 µM and 60 µM
IC50 (MT4 [5]): 18 µM
IC50 (MT4 [6]): 24 µM
Control (L cells [7]): 42%

CCCOc1ncnc2c1ncn2C1CCC(CO)O1 (stereo not given)
Control [1]: 87%
Control (MT4 [2]): 100%
IC50 (MT4 [5]): > 100 µM
Control (L cells [7]): 87%

OCC1CCC(n2cnc3c(OCC(F)(F)F)ncnc32)O1 (stereo not given)
Control [1]: 82%
Control (MT4 [2]): 100%
IC50 (MT4 [5]): > 100 µM
Control (L cells [7]): 82%

CCCCCOc1ncnc2c1ncn2C1CCC(CO)O1 (stereo not given)
Control [1]: 60%
Control (MT4 [2]): 100%
IC50 (MT4 [5]): 50 µM
Control (L cells [7]): 48%

CCCCCCCCOc1ncnc2c1ncn2C1CCC(CO)O1 (stereo not given)
Control [8]: 29%
Control (L cells [9]): 28%
IC50 (MT4 [5]): > 32 µM

C=CCOc1ncnc2c1ncn2C1CCC(CO)O1 (stereo not given)
Control [1]: 68%
Control (MT4 [2]): 100%
IC50 (MT4 [5]): 97 µM
Control (L cells [7]): 70%

COc1ncnc2c1ncn2C1CCC(CO)O1 (stereo not given)
Control [1]: 97%
Control (MT4 [2]): 100%
IC50 (MT4 [5]): > 100 µM
Control (L cells [7]): 96%

CCCCCCCCCCOc1ncnc2c1ncn2C1CCC(CO)O1 (stereo not given)
Control [8]: <1%
Control (L cells [9]): 6%
Control (MT4 [10]): 20%
IC50 (MT4 [5]): > 5 µM

CCC(CC)Oc1ncnc2c1ncn2C1CCC(CO)O1 (stereo not given)
Control [1]: 60%
Control (MT4 [2]): 100%
IC50 (MT4 [5]): > 100 µM
Control (L cells [7]): 68%

OCC1CCC(n2cnc3c(OCCF)ncnc32)O1 (stereo not given)
Control [1]: 76%
Control (MT4 [2]): 100%
IC50 (MT4 [5]): > 100 µM
Control (L cells [7]): 100%

CC[C@@H](C)Oc1ncnc2c1ncn2[C@H]1CC[C@@H](CO)O1
Control [1]: 81%
Control (MT4 [2]): 100%
IC50 (MT4 [5]): > 100 µM
Control (L cells [7]): 81%

CCC(C)Oc1ncnc2c1ncn2[C@H]1CC[C@@H](CO)O1 (stereo not given in full)
Control [1]: 77%
Control (MT4 [2]): 100%
IC50 (MT4 [5]): > 100 µM
Control (L cells [7]): 77%

CC(C)COc1ncnc2c1ncn2C1CCC(CO)O1 (stereo not given)
Control [1]: 98%
Control (MT4 [2]): 100%
IC50 (MT4 [5]): 52 µM
Control (L cells [7]): 98%

CC[C@H](C)Oc1ncnc2c1ncn2[C@H]1CC[C@@H](CO)O1
Control [1]: 81%
Control (MT4 [2]): 100%
IC50 (MT4 [5]): 80 µM
Control (L cells [7]): 85%

O=c1[nH]cnc2c1ncn2[C@H]1CC[C@@H](CO)O1 [DIDANOSINE]
Control [1]: 97%
Control (MT4 [2]): 100%
IC50 (MT4 [5]): 23 µM
IC50 (MT4 [11]): 28 µM
IC50 (MT4 [12]): 39 µM
IC50 (MT4 [13]): 30 µM
IC50 (MT4 [14]): 31 µM
IC50 (MT4 [6]): 30 µM
Control (L cells [7]): 100%
